How the values were obtained:
Assay type in all cases: functional
[1] = Cytotoxicity against human SNB75 cells by SRB assay; settings: SNB-75
Method in brief: (§1)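 NCI 60 human tumor cell line panel, sulforhodamine B (SRB) protein-stain read-out. Compounds were first screened at a single dose of 10^-5 M, and selected compounds were then tested in a five-dose format. GI50 is the drug concentration giving a 50% reduction in net protein increase relative to control cells.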

[2] = Cytotoxicity against human HL-60(TB) cells by SRB assay
Method in brief: (§2)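 NCI 60-cell-line panel using sulforhodamine B protein stain. Initial single-dose screen at 10^-5 M, then five-dose testing. GI50 is the drug concentration giving a 50% reduction in net protein increase relative to control cells.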

[3] = Cytotoxicity against human SF539 cells by SRB assay; settings: SF-539; method in brief: as §1
NCI/ADR-RES = assay: Cytotoxicity against human NCI/ADR-RES cells by SRB assay; method in brief: as §1
KM12 = assay: Cytotoxicity against human KM12 cells by SRB assay; method in brief: as §1
SK-MEL-5 = assay: Cytotoxicity against human SK-MEL-5 cells by SRB assay; method in brief: as §1
CCRF-CEM = assay: Cytotoxicity against human CCRF-CEM cells by SRB assay; method in brief: as §1
NCI-H522 = assay: Cytotoxicity against human NCI-H522 cells by SRB assay; method in brief: as §1
[4] = Cytotoxicity against human IGROV1 cells by SRB assay; settings: IGROV-1; method in brief: as §2
M14 = assay: Cytotoxicity against human M14 cells by SRB assay; method in brief: as §1
[5] = Cytotoxicity against human RPMI8226 cells by SRB assay; settings: RPMI-8226; method in brief: as §1
[6] = Cytotoxicity against human SF295 cells by SRB assay; settings: SF-295; method in brief: as §1
[7] = Cytotoxicity against human Hs578T cells by SRB assay; settings: Hs-578T; method in brief: as §1
[8] = Cytotoxicity against human HCC2998 cells by SRB assay; settings: HCC 2998; method in brief: as §1
[9] = Cytotoxicity against human HCT116 cells by SRB assay; settings: HCT-116; method in brief: as §1
[10] = Cytotoxicity against human OVCAR3 cells by SRB assay; settings: OVCAR-3; method in brief: as §1
CAKI-1 = assay: Cytotoxicity against human CAKI-1 cells by SRB assay; method in brief: as §1
ACHN = assay: Cytotoxicity against human ACHN cells by SRB assay; method in brief: as §1
[11] = Cytotoxicity against human SF268 cells by SRB assay; settings: SF-268; method in brief: as §1
HT-29 = assay: Cytotoxicity against human HT-29 cells by SRB assay; method in brief: as §1
U-251 = assay: Cytotoxicity against human U251 cells by SRB assay; method in brief: as §1
[12] = Cytotoxicity against human UO31 cells by SRB assay; settings: UO-31; method in brief: as §1
[13] = Cytotoxicity against human SNB19 cells by SRB assay; settings: SNB-19; method in brief: as §1
[14] = Cytotoxicity against human HCT15 cells by SRB assay; settings: HCT-15; method in brief: as §1
786-0 = assay: Cytotoxicity against human 786-0 cells by SRB assay; method in brief: as §1
A498 = assay: Cytotoxicity against human A498 cells by SRB assay; method in brief: as §1
K562 = assay: Cytotoxicity against human K562 cells by SRB assay; method in brief: as §1
SK-MEL-28 = assay: Cytotoxicity against human SK-MEL-28 cells by SRB assay; method in brief: as §1
MDA-MB-231 = assay: Cytotoxicity against human MDA-MB-231 cells by SRB assay; method in brief: as §1
[15] = Cytotoxicity against human SKOV3 cells by SRB assay; settings: SK-OV-3; method in brief: as §1
SR = assay: Cytotoxicity against human SR cells by SRB assay; method in brief: as §1
MCF7 = assay: Cytotoxicity against human MCF7 cells by SRB assay; method in brief: as §1
MDA-MB-435 = assay: Cytotoxicity against human MDA-MB-435 cells by SRB assay; method in brief: as §1
[16] = Cytotoxicity against human UACC62 cells by SRB assay; settings: UACC-62; method in brief: as §1
[17] = Cytotoxicity against human SW620 cells by SRB assay; settings: SW-620; method in brief: as §1
MDA-MB-468 = assay: Cytotoxicity against human MDA-MB-468 cells by SRB assay; method in brief: as §1
[18] = Cytotoxicity against human OVCAR4 cells by SRB assay; settings: OVCAR-4; method in brief: as §1
[19] = Cytotoxicity against human COLO205 cells by SRB assay; settings: COLO 205; method in brief: as §1
A549 = assay: Cytotoxicity against human A549 cells by SRB assay; method in brief: as §1
[20] = Cytotoxicity against human HOP62 cells by SRB assay; settings: HOP-62; method in brief: as §1
[21] = Cytotoxicity against human MOLT4 cells by SRB assay; settings: MOLT-4; method in brief: as §1
SK-MEL-2 = assay: Cytotoxicity against human SK-MEL-2 cells by SRB assay; method in brief: as §1
NCI-H23 = assay: Cytotoxicity against human NCI-H23 cells by SRB assay; method in brief: as §1
[22] = Cytotoxicity against human LOXIMVI cells by SRB assay; settings: LOX IMVI; method in brief: as §2

Structure (SMILES): COc1ccc(/C=C/c2cc(OC)cc(OC)c2/C=C(\C#N)c2ccc(OC)cc2)cc1
- GI50 [1]: 470 nM
- GI50 [2]: 1660 nM
- GI50 [3]: 270 nM
- GI50 (NCI/ADR-RES): 650 nM
- GI50 (KM12): 780 nM
- GI50 (SK-MEL-5): 2280 nM
- GI50 (CCRF-CEM): 750 nM
- GI50 (NCI-H522): 240 nM
- GI50 [4]: 2350 nM
- GI50 (M14): 1380 nM
- GI50 [5]: 1160 nM
- GI50 [6]: 360 nM
- GI50 [7]: 680 nM
- GI50 [8]: 2490 nM
- GI50 [9]: 490 nM
- GI50 [10]: 630 nM
- GI50 (CAKI-1): 500 nM
- GI50 (ACHN): 830 nM
- GI50 [11]: 4710 nM
- GI50 (HT-29): 690 nM
- GI50 (U-251): 640 nM
- GI50 [12]: 810 nM
- GI50 [13]: > 100000 nM
- GI50 [14]: 650 nM
- GI50 (786-0): 1720 nM
- GI50 (A498): 380 nM
- GI50 (K562): 430 nM
- GI50 (SK-MEL-28): 750 nM
- GI50 (MDA-MB-231): 2780 nM
- GI50 [15]: 1350 nM
- GI50 (SR): 910 nM
- GI50 (MCF7): 390 nM
- GI50 (MDA-MB-435): 240 nM
- GI50 [16]: 700 nM
- GI50 [17]: 500 nM
- GI50 (MDA-MB-468): 1720 nM
- GI50 [18]: 500 nM
- GI50 [19]: 1240 nM
- GI50 (A549): 910 nM
- GI50 [20]: 970 nM
- GI50 [21]: 4380 nM

Structure (SMILES): COc1ccc(/C=C/c2cc(OC)cc(OC)c2/C=C(\C#N)c2ccccc2OC)cc1
- GI50 [1]: 2280 nM
- GI50 [2]: 580 nM
- GI50 [3]: 1550 nM
- GI50 (NCI/ADR-RES): 710 nM
- GI50 (KM12): 640 nM
- GI50 (SK-MEL-5): 2440 nM
- GI50 (CCRF-CEM): 2240 nM
- GI50 (NCI-H522): 250 nM
- GI50 [4]: 5280 nM
- GI50 (M14): 1140 nM
- GI50 [5]: 2850 nM
- GI50 [6]: 2510 nM
- GI50 [7]: 1340 nM
- GI50 [8]: 5470 nM
- GI50 [9]: 1290 nM
- GI50 [10]: 1380 nM
- GI50 (CAKI-1): 2200 nM
- GI50 (ACHN): 4250 nM
- GI50 [11]: 4180 nM
- GI50 (HT-29): 480 nM
- GI50 (U-251): 2770 nM
- GI50 [12]: 3440 nM
- GI50 [13]: 8770 nM
- GI50 [14]: 760 nM
- GI50 (786-0): 3250 nM
- GI50 (A498): 1370 nM
- GI50 (K562): 430 nM
- GI50 (SK-MEL-28): 4220 nM
- GI50 (MDA-MB-231): 2830 nM
- GI50 [15]: 4730 nM
- GI50 (SR): 280 nM
- GI50 (MCF7): 720 nM
- GI50 (MDA-MB-435): 280 nM
- GI50 [17]: 710 nM
- GI50 (SK-MEL-2): 2130 nM
- GI50 (MDA-MB-468): 1700 nM
- GI50 [18]: 3590 nM
- GI50 [19]: 2280 nM
- GI50 (A549): 3560 nM
- GI50 [20]: 2790 nM
- GI50 [21]: 3300 nM

Structure (SMILES): COc1ccc(/C=C(\C#N)c2cc(OC)cc(OC)c2)cc1
- GI50 [1]: 290 nM
- GI50 [2]: 280 nM
- GI50 [3]: 220 nM
- GI50 (NCI/ADR-RES): 270 nM
- GI50 (KM12): 380 nM
- GI50 (SK-MEL-5): 270 nM
- GI50 (CCRF-CEM): 320 nM
- GI50 (NCI-H522): 90 nM
- GI50 [4]: 530 nM
- GI50 (M14): 280 nM
- GI50 [5]: 330 nM
- GI50 [6]: 220 nM
- GI50 [7]: 310 nM
- GI50 [8]: 340 nM
- GI50 [9]: 330 nM
- GI50 [10]: 300 nM
- GI50 (CAKI-1): 540 nM
- GI50 (ACHN): 530 nM
- GI50 [11]: 840 nM
- GI50 (HT-29): 280 nM
- GI50 (U-251): 343 nM
- GI50 [12]: 490 nM
- GI50 [13]: 980 nM
- GI50 [14]: 330 nM
- GI50 (786-0): 420 nM
- GI50 (A498): 250 nM
- GI50 (K562): 310 nM
- GI50 (NCI-H23): 530 nM
- GI50 [22]: 580 nM
- GI50 (SK-MEL-28): 490 nM
- GI50 (MDA-MB-231): 430 nM
- GI50 [15]: 370 nM
- GI50 (SR): 290 nM
- GI50 (MCF7): 310 nM
- GI50 (MDA-MB-435): 170 nM
- GI50 [16]: 400 nM
- GI50 [17]: 420 nM
- GI50 (SK-MEL-2): 880 nM
- GI50 (MDA-MB-468): 290 nM
- GI50 [18]: 730 nM
- GI50 [19]: 270 nM
- GI50 (A549): 380 nM
- GI50 [20]: 510 nM
- GI50 [21]: 430 nM

— ChEMBL document CHEMBL3739271, “Synthesis and evaluation of a series of resveratrol analogues as potent anti-cancer agents that target tubulin” (2015)
